For assay [1], the system named is Moloney murine sarcoma virus. The assay can be described thus: Antiviral activity against murine sarcoma virus. In kind it is functional, organism-based. In outline: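 Murine C3H/3T3 embryo fibroblasts were seeded at 5 × 10^5 cells/mL. After 24 h, cells were infected with 80 focus-forming units of MSV (from mouse tumours) for 90–120 min at 37 °C. Medium was then replaced by fresh medium containing varied compound concentrations, and MSV-induced transformation was the read-out.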

The subject of assay [2] is Cytomegalovirus. Nature of the assay: Antiviral activity against AD169 strain of cytomegalovirus (CMV) in HEL ([…]) cells. Format: functional, organism-based. In outline:
(§1)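 Inhibition of virus-induced cytopathicity. HSV-1 and HSV-2 were tested in E6SM cells; VZV and CMV in HEL cells. Confluent monolayers were inoculated with 100 CCID50 of virus. After 1–2 h adsorption, residual virus was removed and compound was added at serial concentrations (400, 200, 100, ... μg/mL). Cytopathicity was scored once untreated infected controls reached complete CPE.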

The nature of assay [3]: Antiviral activity against G strain of HSV-2 in E6SM cells. Format: functional, cell-based, herpes simplex virus. In outline: as §1
Assay [4] is described as follows: Antiviral activity against KOS strain of HSV-1 in E6SM cells. Format: functional, cell-based, herpes simplex virus. In outline: as §1
Assay [5] has as its system Human immunodeficiency virus 2. The assay can be described thus: Antiviral activity against HIV-2 (ROD) in CEM (human leukemia) cells. In kind it is functional, organism-based. The following applies: ccrf-cem. In a few lines: (§2)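 Human CEM cells (~3 × 10^5 cells/mL) were infected with 100 CCID50 per mL of HIV-1 (IIIB) or HIV-2 (ROD) and seeded into wells containing compound dilutions. After 4 days at 37 °C, syncytium (giant cell) formation was examined microscopically.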

Assay [6] has as its system CCRF-CEM. The assay can be described thus: Cytotoxicity against CEM (human lymphoblastic leukemia) cells in vitro. Format: functional.
Assay [7] relates to Human immunodeficiency virus 1. The assay can be described thus: Antiviral activity against HIV-1 (IIIB) in CEM (human leukemia) cells. In kind it is functional, organism-based. The following applies: ccrf-cem. In outline: as §2
Assay [8] has as its system Cytomegalovirus. The assay can be described thus: Antiviral activity against Davis strain of cytomegalovirus (CMV) in HEL ([…]) cells. In kind it is functional, organism-based. In outline: as §1
In assay [9] the test system is Human alphaherpesvirus 3. The assay can be described thus: Antiviral activity against 07/1 strain of VZV in HEL ([…]) cells. Format: functional, organism-based. In outline: as §1
Assay [10] can be described thus: Antiviral activity against vaccinia virus in HEL ([…]) cells. Format: functional, cell-based.
Assay [11] deals with Human alphaherpesvirus 3. Nature of the assay: Antiviral activity against OKA strain of VZV in HEL ([…]) cells. In kind it is functional, organism-based. Also on record: unit not given here. In outline: as §1
Assay [12] in a line: Antiviral activity against KOS strain of HSV-1; ND=No data. In kind it is functional, herpes simplex virus. In a few lines:
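Confluent E6SM cell cultures in 96-well plates were inoculated with 100 CCID50 virus. After 1–2 h adsorption, inoculum was removed and test compound was added at 400, 200, 100, ... µg/mL.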

SMILES strings stand for the structures.

For orientation: CC50 means the concentration giving 50% cytotoxicity. Consider `CCOC(=O)Cc1c(N)nc(N)n(CCOCP(=O)(O)O)c1=O`, for which the EC50 in [1] is given as 0.011 uM ml-1; in [2], above 0.15 uM ml-1; in [3], above 1.2 uM ml-1; in [4] it was above 1.2 uM ml-1; in [5] it was 0.11 uM ml-1; in [7], above 0.3 uM ml-1. Besides, the EC50 in assay [8] was above 0.15 uM ml-1; in [9], above 0.15 uM ml-1; in assay [10] it was above 1.2 uM ml-1; in [11], above 0.15. The molecule further showed a CC50 in assay [6] above 300 µM.
For the molecule `Nc1nc(N)n(CCOCP(=O)(O)O)c(=O)c1-c1ccccc1`, the EC50 is on record as above 1.12 uM ml-1 in assay [1]; above 0.15 uM ml-1 in assay [2]; above 1.2 uM ml-1 in [3]; above 1.2 uM ml-1 in assay [4]; above 0.3 uM ml-1 in [5]; above 0.3 uM ml-1 in assay [7]. Besides, the EC50 in [8] is above 0.15 uM ml-1; in assay [9] it was above 0.15 uM ml-1; in [10], above 1.2 uM ml-1; in assay [11] it was above 0.15. Also, the CC50 in assay [6] is above 300 µM.
As for `Nc1cc(OCCOCP(=O)(O)O)nc(N)n1`, the EC50 in assay [1] is given as 0.00015 uM ml-1; in assay [2] it was above 0.19 uM ml-1; in [3], 0.033 uM ml-1; in [4], 0.025 uM ml-1; in assay [5] it was 0.0016 uM ml-1; in assay [7] it was 0.003 uM ml-1. The EC50 in assay [8] was above 0.19 uM ml-1; in [9] it was 0.0095 uM ml-1; in assay [10], 0.18 uM ml-1; in assay [11], 0.0045. This molecule gave a CC50 in assay [6] of 42 µM.
Take `Cc1c(N)nc(N)nc1OCCOCP(=O)(O)O`: the EC50 in assay [1] is given as 0.00022 uM ml-1; in [2], above 0.15 uM ml-1; in assay [3], above 1.2 uM ml-1; in assay [4], above 1.2 uM ml-1; in [5] it was 0.00031 uM ml-1; in [7], 0.00043 uM ml-1. The EC50 is above 0.15 uM ml-1 in assay [8], 0.042 uM ml-1 in assay [9], above 1.2 uM ml-1 in [10] and 0.018 in assay [11]. Further, the CC50 in assay [6] is 15 µM.
Consider `CCOC(=O)Cc1c(N)nc(N)nc1OCCOCP(=O)(O)O`, for which the EC50 in assay [1] was 0.035 uM ml-1; in assay [2] it was above 0.15 uM ml-1; in assay [3], above 1.2 uM ml-1; in [4], above 1.2 uM ml-1; in [5], 0.078 uM ml-1; in [7] it was above 0.3 uM ml-1. Moreover, the EC50 was above 0.15 uM ml-1 in [8], above 0.15 uM ml-1 in [9], above 1.2 uM ml-1 in assay [10] and above 0.15 in assay [11]. In assay [6], this molecule yielded a 50% cytotoxic concentration (CC50) above 300 µM.
In the case of `Nc1nc(N)c(C2CC2)c(OCCOCP(=O)(O)O)n1`, the EC50 in assay [1] was above 1.12 uM ml-1; in assay [5] it was above 0.3 uM ml-1; in [12], above 1.2 uM ml-1; in assay [7] it was above 0.3 uM ml-1. In assay [6], the 50% cytotoxic concentration (CC50) is above 300 µM.

Source of the values: ChEMBL document CHEMBL1145896, “5-Substituted-2,4-diamino-6-[2-(phosphonomethoxy)ethoxy]pyrimidines-acyclic nucleoside phosphonate analogues with antiviral activity” (J Med Chem, 2003).
